Measurements taken from the EternaBench riboswitch data.

Test system: MS2 coat protein
Assay: apparent Kd, MS2 coat protein; higher = weaker binding; RNA-MaP array; FMN 200 µM where present
Method in brief: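 The apparent Kd comes from binding curves fitted cluster by cluster, filtered, and summarised as a median. Those curves followed SNAP-549-labelled MS2 coat protein from 0.7 or 1.5 nM, doubling to 3 µM, on Illumina sequencing-chip clusters where stalled E. coli RNA polymerase had transcribed the designs, without and then with constant ligand. The buffer was 100 mM Tris-HCl pH 7.5, 80 mM KCl, 4 mM MgCl2, BSA, DTT, yeast tRNA and Tween-20, and green signal was normalised to red-channel RNA signal and control-cluster median Fmax.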

[1] = designed as: OFF switch for flavin mononucleotide, no ligand
[2] = ligand present: flavin mononucleotide, designed as: OFF switch for flavin mononucleotide
[3] = designed as: ON switch for flavin mononucleotide, no ligand
[4] = ligand present: flavin mononucleotide, designed as: ON switch for flavin mononucleotide

Sequence	apparent Kd [1] [nM]	apparent Kd [2] [nM]	apparent Kd [3] [nM]	apparent Kd [4] [nM]
AAGAUGUAAGGAUAUGCUGCUCGUCACUUGCGUGAUGAGUAGCAGAAGGUACAUGAGGAUCACCCAUGUAAAGA	30.4	43.3		
AAAAAACAUGAGGAUCACCCAUGUCAGGAUAUACGAUAAAAAAAAAAAAAAAAAAAAUGUAGAAGGGACAAAAA	78.3	73.9		
GAGAUGACAGUCAGGAUAUCUGUAGGGCGGACUUAAGAGAAGGGACAUGAGGAUCACCCAUGUGUGAUUGGUUU	266	347		
GACUGCAGAGGAUAUACAUGAGGAUCACCCAUGUGAGAUGCCUGACAGGUGUUGCUGAGUAGAAGGCUGCACUG	14.1	21		
GCAUACAUUCGAGGAUAUCGGUGAACAAAUUAACGAGAAGGCGAUAGAAUGUUUCAUCUUAUGAACAUGAGGAUCACCCAUGUA			39.3	27.9
GGUACUCAAAGAGUACCAAUAUGAACAUGAGGAUCACCCAUGUAGGAUAUGCUACUCAAAGAGUAGCAGAAGGAUAUGUGUCUA	19.6	21.2		
GGCGAAGAGGCUAACAUGAGGAUCACCCAUGUGGACUCAUGGUAGGAUAUGCUGUACAAAGUACAGCAGAAGGGCCGCUGAGCC			146	663
UGCCUUGAGUAGAAGGGCUGUGCUGUGGCACUGAGUCCUCUCGACAUGAGGAUCACCCAUGUAGAGCAGGAUAUACUCGGAUAA	5.78	7.3		
CAUUAUGUUGAGGAUAUGCGCCGGCUCGCUGGCACAGAAGGCGACACAUGAGGAUCACCCAUGUCAGUUCGCGA	12.2	14.8		
AUGCAGCUACCACAGGAUAUACGUGGAUCGACAUGAGGAUCACCCAUGUAUAUCCUAAUAAUUGCGUAGAAGGGUGGUCAGCUGC			1540	103
UCAGCGGUGCAAGGAUAUAACACAAUUGUCCUUAGUCGAGACGAGUGACAUGAGGAUCACCCAUGUUAGAAGGUGUCCUGCUGG	72	326		
UGUUUCUUGUAAGGAUAUACUAGCGAUAAGCUAGUAGAAGGUACUGUCUUUUGUAUCUCAUAUUUACAUGAGGAUCACCCAUGU			9.41	8.07
UGGGACUAGGGAGGAUAUGGGAAGAUACAUGAGGAUCACCCAUGUUUAAGAAUGCCGAGAGGCAACUAGAAGGCCCUAGUACCU			446	20.4
CUUCUGUGAGGAUAUGUUAGCUCCCAGAAUGUCGCUGGGAGACAGAAGGCACAUGAGGAUCACCCAUGUGGGCG	35.2	175		
UGGUACUAGGGAGGAUAUGGGAAGAUACAUGAGGAUCACCCAUGUUUAAGAAUGCCGAGAGGCAACUAGAAGGCCCUAGCACCU			426	19
UGAAAUCAUGUAGGAUAUGCAUGGCGAAGCUACGCAGAAGGACAUGAGGAUCACCCAUGUUCUAGCUACCGGAUACGGUGGCAA	23.1	116		
AAUUAAUUAAUACAUGAGGAUCACCCAUGUAAUUAUUAGAUCAAGGAUAUCAGCUCGAUUAGAGCUGAGAAGGUGAUCACAUGU			412	102
GGUUGGCGAGGAUAUACAUGAGGAUCACCCAUGUGGUCCUGUGGCUGGUCUUAACUUUGUAGAAGGCGCGGGUC	66	82.8		
UCGAUCGUAUGAGGAUAUGGUACACAAAGUGUACCAGAAGGCAUGUCAAUAGACAUGAGGAUCACCCAUGUAUUAUCGAUCGAA			361	51.7
GUAGCAUACCGAGGAUAUUCAGGGCGUGGGUAAACAUGAGGAUCACCCAUGUGGCGAAAGCCUAGGGAGAAGGCGGAAUGCUAC			151	130
ACGAAGAUACAGAAGGGUAAAGUAGUUAAUUAUAAGUAGGAAAUGCUCUACAGGAUAUGUUAGACAUGAGGAUCACCCAUGUAC			30.7	13.1
ACAUGAUAUGUAGGAUAUCACAUUAAUUGAUUAAUAUAUCAAUAUAGAAUUUGAGAAGGACAUUUACAUGAGGAUCACCCAUGU	10.7	8.71		
UUGUUAUAUGUAGGAUAUGCAUAUUAUUAUUGUGCAGAAGGACAUGAGGAUCACCCAUGUAUAUUAUUAUUAUAUAUUAUAUAU	31.4	46		
UACAUGAGGAUCACCCAUGUUUUGUCGUGUAUGGUAUUUAUCUAGGAUAUCAAUUUAGUUAAUUAUGAGAAGGAGAAUAUUAAU	39.1	39		
GUGACGAUGUAAGGAUAUGCUGAGGAAUACUCAGCAGAAGGUACAUGAGGAUCACCCAUGUAAAUAAUAAGAAAUAAACGUCAC	16	24.9		
CACUCACAUGAGGAUCACCCAUGUCCUAGCAGGUCAGGAUAUAGCUCGGAUGCGUUCAGUCUAGAAGGGACACGUU			156	111
UUAAUAGUAGGAUAUACAUGAGGAUCACCCAUGUAGCAACUACAUUAAGGAACCUGAUGUAGAAGGACUCCCAG	13.3	15.2		
AGAUAACACCAGAAGGACAUGAGGAUCACCCAUGUAGGAUAUGGGCAUCACUCGAGAAAGAAACAACCAAAAGGACACGCGGUC			51	8.36

Sequence	apparent Kd [1] [nM]	apparent Kd [2] [nM]	apparent Kd [3] [nM]	apparent Kd [4] [nM]
GGUUGGCGAGGAUAUACAUGAGGAUCACCCAUGUGGUCCUAAAAUAAAAUAAACCUUUGUAGAAGGCGCGGGUC	268	428		
UUACUCAUGUAAGGAUAUGCAGCCGUGUCGGCUGCAGAAGGUACUAUAAUACAUGAGGAUCACCCAUGUCUAUAAAAUAAAGAC			48	26.8
UAAAUGUGAGGAUAUCAGGUGUGCUAGCAUACUGGUACAUCUGAGAAGGCACAUGAGGAUCACCCAUGUUCCUU	16.8	52.4		
GACUUGCGCACAGGAUAUCCACGGAGCGGACGUGGAGAAGGGUGACAUGAGGAUCACCCAUGUACGUAAGUCUGGAUCACUUCC			49.9	37.9
AUGCUUUAUGUAGGAUAUGCAUACUGUUAGUAUGCAGAAGGACAUGAGGAUCACCCAUGUAUAUUAUUAUUACAUAUCAUACAU	26	311		
GUGCGGUCAGGAUAUGCAUGGCGGGACUUGCGUCGUGGCGUGGAGAAGGGACAUGAGGAUCACCCAUGUGGAGC	51.4	54.2		
AUAUGGAAUACAGGAUAUGUAAGUUUUAAGUGUAUUGGUUAUUACUUAACAACAGAAGGGUAUUACAUGAGGAUCACCCAUGUA			12.8	10
CUUUUGUGAGGAUAUUCGUAGUAGGGUCAUGGCACUAUUACGGAGAAGGCACAUGAGGAUCACCCAUGUACCUU	15.1	26.4		
GCGACGAAAGUCGAACGAUGUAGCAGAAGGACAUGAGGAUCACCCAUGUCAGCUGUAACAGCCAUGUAGGAUAUGCUACAUCGA	4.26	5.11		
GGAUAGGACAGAGGAUAUACGUGCUAGAGAUACUAGCAAAAUUUCCUCACAUGAGGAUCACCCAUGUAGAAGGCUGUCCUACCG	17	484		
ACCAUUUACUAAUUAUCUAUACAUGAGGAUCACCCAUGUUAAGAGGAUAUCAUCGUUCGCCGCGUUGAGAAGGCUUAGCAUUCG	26.4	101		
CUGAUGUUAGGAUAUCAGGCGCCCGCCACUAGCAGGGCGCAUGAGAAGGGACAUGAGGAUCACCCAUGUAGUAA	31.6	54.5		
CUUUUGUGAGGAUAUUGGUAGUAAAUGAAUAAAAUUAUUACCGAGAAGGCACAUGAGGAUCACCCAUGUUCCUC	47.7	491		
UGUCGGAGCAGAGGAUAUUACAUGAGGAUCACCCAUGUAUGAACCAAUAGCUGGAAACAGCAAUGUCAGAAGGCUGCUCCGACA	5	5.06		
CUCAUGUGCGUCGGCAAGUUAACACAGGAUAUCCGAGAAAACAUGAGGAUCACCCAUGUAACUUCGGAGAAGGGUGAUGAGAGA			64.9	23.1
UGUCGGAGCAGAGGAUAUAUACAUGAGGAUCACCCAUGUAAAUGAAUGAGCUGGAAACAGCAUGUAUAGAAGGCUGCUCCGACA	118	298		
GGAUCCAUGUAGAAGGCUGUCUUAAAAUAGGACAGAGGAUAUACAUGAGGAUCACCCAUGUACUCCUUUAAAAGGAUCCAAAUA	5.5	8.65		
ACUAGUUGGUAAGGAUAUCCUACACUGUUCUGACCCGUGCAAGCUACAUGAGGAUCACCCAUGUGGGAGAAGGUGCGUCAACGC	15.3	15.9		
AACUGCUGCGUUGUGAUUUCUCCACAUGAGGAUCACCCAUGUCAGGAUAUCUUACCUAGCGGACAAGAGAAGGGACAUGACGGU	348	129		
UUAUGAUAGAUAGGAUAUACAAUGGAUUAAGAAGUAGAAGGAUCAAGUGGGAAAUGAACAUGAGGAUCACCCAUGUAAUAGGUU			127	83.5
AAAGACAUGGUGCAGGAUAUAUUAAUAGUCACAUGAGGAUCACCCAUGUUCAGAUAUCUGAACGAGUAGAAGGGCGAUGAAAAAA			602	589
AAAAAUGGAGGAUAUACAUGAGGAUCACCCAUGUGUGACUAUACUAUGCGCUCUUCAGGUAGAAGGCCAAAAAA	28.4	39.4		
AUGGACGUCGUAGGAUAUGUAGGAUUCUCCUACAUGAGGAUCACCCAUGUUGACGUGGAGGACGGACAGAAGGACGGUGUCCAU			7.22	4.8
AGUGUUUCGUUGUGACCCAUUCACAUGAGGAUCACCCAUGUAGAGGAUAUAGGUCACCACGGUUCCUAGAAGGCUGCAGGUGUG	5.71	7.3		
CACAUGUGAGGAUAUGUACGAGGCCCGGACGGGUCUCGCAGGCAGAAGGCACAUGAGGAUCACCCAUGUGACCG	23.9	66.7		
AGCUGUGGCCGAGGAUAUCUAGCUUCAAUAACCGAAAUAUAAUCGGACAUGAGGAUCACCCAUGUAGAGAAGGCGGUCUCAGCA	29.6	29.6		
CCAUAAAAGAUCCAAAAUUACAACAUGAGGAUCACCCAUGUGCAGGAUAUCGUGAAAGUGAAGUACGAGAAGGGCAGACACUGC	145	166		
